From publication PMC11252475 (Acta Pharmaceutica Sinica. B, 2024)

Columns and labels:
rats [1] = assay: Sciatic nerve block model; assay type: in vivo, rat; conditions: 62.3 mmol/L near sciatic nerve
Summary of the method: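 Test compound (62.3 mmol/L) was injected near the sciatic nerve. Hind limbs were tested every 30 min until back to pre-test baseline. Sensory: paw withdrawal latency on a 55 °C hotplate, timed by stopwatch. Motor: extensor postural thrust in grams on a digital balance. Recovery was 50% of baseline.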

[2] = test system: NaV currents in rat trigeminal neuron (TG) neurons; assay: Whole-cell patch clamp, sodium current in TG neurons; assay type: cell-based
rats [3] = assay: Tooth extraction pain model; assay type: in vivo, rat
Summary of the method: (§1)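 Oral pain models in rats under 1%–3% isoflurane, with test compound given as local anesthetic. Food intake and body-weight change were measured on a precision balance over 24 h. Facial grooming was video-recorded for 1 h after dosing.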

rats [4] = assay: CFA-induced chronic plantar inflammatory pain model; assay type: in vivo, rat; conditions: 62.3 mmol/L, 0.2 mL subcutaneous at swollen foot
Summary of the method: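 Male SD rats (6–8 weeks, 250–300 g) under 1%–3% isoflurane had CFA injected into the right foot. Test compound (62.3 mmol/L, 0.2 mL) or equal-volume saline was given s.c. at the swollen site. Electronic von Frey stimulation to the side of the foot every 10 min after onset. Anesthesia failed when the value fell to half the limb-weight-to-baseline difference or below.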

NaV1.5 = NaV1.5 (Homo sapiens, UniProt Q14524); assay: Cell membrane chromatography; assay type: binding; conditions: capacity factor k′; reflects potential cardiac toxicity; k′ < 0 labeled as 0
hERG channel = hERG channel (Homo sapiens, UniProt Q12809); assay: hERG potassium current inhibition; assay type: cell-based
rats [5] = assay: Gingival incision pain model; assay type: in vivo, rat
Summary of the method: as §1

in vitro [6] = assay type: in vitro ADME; conditions: rat, microsomes, pH 7.4
rats [7] = assay: Dental pulp injury pain model; assay type: in vivo, rat; conditions: compared with AT
Summary of the method: as §1

rats [8] = assay: Local anesthetic toxicity, blood biochemistry and organ pathology; assay type: in vivo, rat
Summary of the method: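 Test compound was given in the rat sciatic nerve block model. Rats were killed at 7 and 14 days. Sciatic nerve and surrounding tissue were HE-stained and inflammatory cells counted in equal-sized areas (nerve:surrounding 1:1). Serum ALT, AST, LDH, α-HBDH, CREA and UREA were run on an automatic analyser. Heart, liver and kidney were HE-stained for pathology.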

in vitro [9] = assay type: in vitro ADME; conditions: human, microsomes, pH 7.4
[10] = Systemic toxicity, intravenous; conditions: ICR, mouse, in vivo
DRG neurons = assay: LPS-induced ROS production, cytoplasmic mtDNA release, 8-OHdG; assay type: cell-based, rat; conditions: PC12 cells
[11] = Pharmacokinetics after subcutaneous injection; assay type: in vivo; conditions: male, Sprague-Dawley, rat, plasma, sc, 62.3 mmol/L
[12] = test system: NaV currents in rat dorsal root ganglion (DRG) neurons; assay: Whole-cell patch clamp, sodium current in DRG neurons; assay type: cell-based
Summary of the method: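 Male rat DRG neurons (180–200 g donors) were dissociated with collagenase IV (2 mg/mL) then trypsin (10 mg/mL) for 30 min, plated on poly-L-lysine and grown in Neurobasal with FBS and B27. Whole-cell voltage clamp used 3–4 MΩ electrodes. I/V steps ran from −90 to +40 mV in 10 mV increments, 50 ms each.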

SD rats = assay: Systemic toxicity, subcutaneous injection; assay type: in vivo, rat; conditions: TI = LD50/ED50, s.c.
[13] = Systemic toxicity, subcutaneous injection; assay type: in vivo, rat; conditions: Sprague-Dawley, rat, in vivo, sc
NLRP3 inflammasome = NLRP3 inflammasome activation after LPS; assay type: cell-based, rat
Summary of the method: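 DRG neurons and NGF-differentiated PC12 cells, with LPS given before or together with test compound. ASC specks: 3% paraformaldehyde 15 min, 0.5% Triton X-100 15 min, 5% BSA 2 h, anti-ASC 1:200 overnight at 4 °C, secondary 1:500 1 h in the dark, DAPI, fluorescence microscopy. Western blot: PVDF, 5% milk 2 h, anti-NLRP3 and anti-caspase-1 1:1000 overnight at 4 °C.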

IL-1β, IL-6, TNFα = assay: LPS-induced inflammatory factor expression; assay type: cell-based, rat; conditions: LPS 24 h, DRG neurons and PC12 cells; similar to LD, stronger than AT
rats [14] = assay: Plantar incisional pain model; assay type: in vivo, rat; conditions: 0.2 mL near incision
Summary of the method: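 Rats with a plantar incision received test compound or saline, 0.2 mL, near the incision. Local anesthesia was assessed by von Frey stimulation of the lateral sole.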

rats [15] = assay: Cutaneous trunci pinprick model; assay type: in vivo, rat; conditions: 62.3 mmol/L, subcutaneous
Summary of the method: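 Male SD rats under 1%–3% isoflurane had about 6 cm × 6 cm of back shaved, swabbed with alcohol and split into four areas. Test compound (62.3 mmol/L) was given by s.c. infiltration. Pinprick scored 1 for no response and 0 for response. Duration ran from onset to expiration, expressed as mean-score MPE. Effective block was ≥50% MPE; complete block was 100% MPE.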

Chain of NaV1.5 (Q14524 whole entry): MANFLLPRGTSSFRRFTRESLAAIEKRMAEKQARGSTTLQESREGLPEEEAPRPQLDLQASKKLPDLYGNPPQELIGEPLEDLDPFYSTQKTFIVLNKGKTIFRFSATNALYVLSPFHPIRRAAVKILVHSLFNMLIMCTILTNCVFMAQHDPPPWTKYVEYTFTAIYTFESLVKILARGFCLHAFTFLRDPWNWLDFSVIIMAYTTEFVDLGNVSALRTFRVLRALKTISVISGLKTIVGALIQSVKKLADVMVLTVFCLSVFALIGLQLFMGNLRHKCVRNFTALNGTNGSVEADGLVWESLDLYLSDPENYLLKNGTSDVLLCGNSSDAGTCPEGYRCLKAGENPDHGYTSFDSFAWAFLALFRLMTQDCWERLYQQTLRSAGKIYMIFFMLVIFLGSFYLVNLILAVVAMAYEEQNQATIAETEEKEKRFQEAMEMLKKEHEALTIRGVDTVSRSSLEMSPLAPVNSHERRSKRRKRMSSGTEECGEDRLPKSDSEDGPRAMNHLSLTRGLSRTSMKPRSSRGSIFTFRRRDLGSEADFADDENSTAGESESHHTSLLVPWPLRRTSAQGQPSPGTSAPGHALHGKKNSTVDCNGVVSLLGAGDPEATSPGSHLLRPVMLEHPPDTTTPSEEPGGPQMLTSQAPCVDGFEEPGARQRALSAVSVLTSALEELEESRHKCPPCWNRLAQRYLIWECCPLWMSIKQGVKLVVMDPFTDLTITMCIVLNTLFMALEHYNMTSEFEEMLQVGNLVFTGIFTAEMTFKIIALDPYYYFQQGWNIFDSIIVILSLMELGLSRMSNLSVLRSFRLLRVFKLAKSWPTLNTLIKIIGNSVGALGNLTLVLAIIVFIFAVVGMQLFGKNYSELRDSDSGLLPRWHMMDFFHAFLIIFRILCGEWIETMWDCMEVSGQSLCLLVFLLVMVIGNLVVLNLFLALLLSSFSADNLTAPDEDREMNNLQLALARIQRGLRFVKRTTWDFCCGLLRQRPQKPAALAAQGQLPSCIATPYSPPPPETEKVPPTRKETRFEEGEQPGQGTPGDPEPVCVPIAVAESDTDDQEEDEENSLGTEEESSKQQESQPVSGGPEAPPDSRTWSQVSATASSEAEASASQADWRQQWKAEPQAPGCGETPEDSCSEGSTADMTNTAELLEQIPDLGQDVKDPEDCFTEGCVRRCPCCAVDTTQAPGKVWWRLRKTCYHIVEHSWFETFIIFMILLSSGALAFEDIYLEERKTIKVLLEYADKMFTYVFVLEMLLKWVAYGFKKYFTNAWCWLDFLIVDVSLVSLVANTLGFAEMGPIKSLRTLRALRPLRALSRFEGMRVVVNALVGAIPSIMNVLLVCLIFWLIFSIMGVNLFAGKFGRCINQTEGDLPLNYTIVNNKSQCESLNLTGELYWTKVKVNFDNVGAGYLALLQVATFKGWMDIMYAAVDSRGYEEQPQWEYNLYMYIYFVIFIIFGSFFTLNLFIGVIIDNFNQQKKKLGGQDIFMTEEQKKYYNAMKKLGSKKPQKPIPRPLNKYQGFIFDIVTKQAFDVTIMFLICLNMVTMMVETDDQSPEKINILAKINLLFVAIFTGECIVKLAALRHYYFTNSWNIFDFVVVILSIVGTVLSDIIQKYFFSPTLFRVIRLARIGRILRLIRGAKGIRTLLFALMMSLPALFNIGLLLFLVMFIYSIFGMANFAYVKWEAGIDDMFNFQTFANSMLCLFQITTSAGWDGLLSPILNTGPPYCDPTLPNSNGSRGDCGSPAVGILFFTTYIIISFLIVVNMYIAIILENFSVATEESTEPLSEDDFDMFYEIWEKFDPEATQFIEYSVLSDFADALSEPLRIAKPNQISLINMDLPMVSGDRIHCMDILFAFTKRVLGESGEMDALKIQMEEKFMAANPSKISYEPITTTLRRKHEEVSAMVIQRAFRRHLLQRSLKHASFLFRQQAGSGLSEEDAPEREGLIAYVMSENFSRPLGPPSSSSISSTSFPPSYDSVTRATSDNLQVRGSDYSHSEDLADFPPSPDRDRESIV
Chain of hERG channel (Q12809 whole entry): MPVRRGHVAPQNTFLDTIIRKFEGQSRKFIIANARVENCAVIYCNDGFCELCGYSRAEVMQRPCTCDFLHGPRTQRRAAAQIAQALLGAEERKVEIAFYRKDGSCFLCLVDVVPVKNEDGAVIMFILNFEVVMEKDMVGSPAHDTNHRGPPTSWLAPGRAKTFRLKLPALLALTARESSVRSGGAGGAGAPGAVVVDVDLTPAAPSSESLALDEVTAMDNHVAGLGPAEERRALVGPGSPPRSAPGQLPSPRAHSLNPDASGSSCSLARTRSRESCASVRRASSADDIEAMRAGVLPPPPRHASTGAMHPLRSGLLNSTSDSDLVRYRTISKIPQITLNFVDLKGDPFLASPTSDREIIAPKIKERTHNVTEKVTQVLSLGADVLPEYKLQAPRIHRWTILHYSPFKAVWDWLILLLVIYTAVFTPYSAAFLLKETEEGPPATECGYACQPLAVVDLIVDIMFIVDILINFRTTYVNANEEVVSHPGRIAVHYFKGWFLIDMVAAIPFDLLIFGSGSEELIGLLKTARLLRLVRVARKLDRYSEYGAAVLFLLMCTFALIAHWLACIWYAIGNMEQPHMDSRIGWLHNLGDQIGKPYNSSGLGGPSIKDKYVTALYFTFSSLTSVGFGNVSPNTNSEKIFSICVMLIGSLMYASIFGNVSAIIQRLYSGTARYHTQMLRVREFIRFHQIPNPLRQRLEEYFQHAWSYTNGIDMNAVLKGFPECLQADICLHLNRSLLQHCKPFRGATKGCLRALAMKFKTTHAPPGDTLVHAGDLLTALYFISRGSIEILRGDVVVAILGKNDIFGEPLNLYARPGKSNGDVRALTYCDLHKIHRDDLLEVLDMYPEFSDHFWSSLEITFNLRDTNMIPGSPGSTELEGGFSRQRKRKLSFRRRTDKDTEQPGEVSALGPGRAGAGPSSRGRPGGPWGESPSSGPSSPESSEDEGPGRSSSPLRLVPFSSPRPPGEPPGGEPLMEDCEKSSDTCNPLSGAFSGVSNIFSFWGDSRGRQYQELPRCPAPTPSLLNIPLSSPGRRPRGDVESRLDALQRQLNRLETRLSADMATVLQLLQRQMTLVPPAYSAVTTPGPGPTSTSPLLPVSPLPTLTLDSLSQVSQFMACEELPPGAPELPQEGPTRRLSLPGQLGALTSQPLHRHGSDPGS

CCCCN1CCN(C(C)C(=O)Nc2c(C)csc2C(=O)OC)CC1 (centres unmarked) [AT-17, Methyl 3-(2-(4-butylpiperazin-1-yl)propanamido)-4-methylthiophene-2-carboxylate]
motor block duration (rats [1]; extensor postural thrust): 260 min | duration of effective sensory blockade (rats [1]; hotplate test): 200 min | reduction in peak current compared to AT (I‒V relationship) [2]: 10.56% | weight loss and food intake (rats [3]): significantly mitigating | duration of action (anesthesia) under CFA-induced chronic inflammation (rats [4]): 83.3 min | k′ NaV1.5 (NaV1.5): 22.4 | inhibition at 100 μM/L (hERG channel): 38% | face grooming frequency (rats [5]): significantly lowered | recovery in body weight and food intake (rats [5]; compared with AT): more pronounced recovery | half-life (in vitro [6]): 1.03 h | weight loss and pain-related decreases in food intake (rats [7]): more effective | ALT, AST, LDH, α-HBDH, CREA, UREA levels vs control group (rats [8]; rats, 7 days and 14 days post-administration): no marked differences | pathological assessment of heart, liver, and kidney vs control group (rats [8]; rats, local administration to the sciatic nerve): no significant pathological changes | number of inflammatory cells in tissues compared with AT (rats [8]; sciatic nerve block model, HE, ImageJ): significantly lower | half-life (in vitro [9]): 1.25 h | LD50 [10]: 43.5 mg/kg | LPS-induced ROS production, cytoplasmic mtDNA release, and 8-OHdG levels (DRG neurons): reduced | AUC(0-t) [11]: 5550 ng·h/mL | Tmax [11]: 1 h | half-life [11]: 0.823 h | IC50 ([12]; F-11 rat/mouse fusion cell line, DRG neuron, read-out: IC50 sodium current): 31.6 ± 2.07 µM | reduction in the peak current compared to AT (I‒V relationship) ([12]; rat DRG neurons): 36.35% | TI (SD rats): 149.17 | LD50 at 24 h [13]: 424 mg/kg | LPS-induced ASC speck formation (NLRP3 inflammasome; DRG neurons, PC12 cells): inhibits | NLRP3, ASC, and pro-Casp1 expression (NLRP3 inflammasome; LPS, acute and chronic conditions): modestly reduced | inflammatory factors (IL-1β, IL-6, TNFα) expression (IL-1β, IL-6, TNFα): significantly inhibited | anesthesia result in acute inflammation model through plantar incision (rats [14]): improved results | subcutaneous infiltration duration (rats [15]): 400 min
